For assay [1], the target named is T1, Beta-2 adrenergic receptor (Homo sapiens, UniProt P07550). In words: Agonist activity at recombinant human beta2-adrenoceptor expressed in whole cells assessed as cAMP accumulation by homogeneous radioimmunoassay. Format: functional, cell-based. On the technique in general: cAMP levels reflect the balance of adenylyl cyclase and phosphodiesterase activity.
Target sequence in this assay (P07550 whole entry): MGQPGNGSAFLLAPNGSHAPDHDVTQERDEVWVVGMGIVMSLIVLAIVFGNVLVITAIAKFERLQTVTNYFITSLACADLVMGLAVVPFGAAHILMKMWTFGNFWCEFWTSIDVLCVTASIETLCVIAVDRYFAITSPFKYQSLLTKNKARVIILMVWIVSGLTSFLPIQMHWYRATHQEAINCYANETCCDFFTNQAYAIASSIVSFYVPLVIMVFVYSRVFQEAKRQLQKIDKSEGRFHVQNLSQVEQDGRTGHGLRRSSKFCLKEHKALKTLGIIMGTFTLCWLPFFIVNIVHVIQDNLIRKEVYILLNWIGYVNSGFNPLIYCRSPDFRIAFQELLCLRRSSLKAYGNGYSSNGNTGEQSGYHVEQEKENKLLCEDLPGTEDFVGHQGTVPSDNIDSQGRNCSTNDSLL
The target in assay [2] is T1, Beta-2 adrenergic receptor. In words: Displacement of [3H]dihydroalprenolol from beta2-adrenoceptor after 90 mins by liquid scintillation counting. (Displacement assays read how much labelled ligand stays bound in the presence of the test substance.)
Target sequence in this assay (P07550 whole entry): as above
The test system of assay [3] is Cavia porcellus. Nature of the assay: Bronchoprotective activity in Ach-stimulated guinea pig assessed as reduction in pulmonary resistance at 300 ug/mL administered via nebulization measured after 24 hrs by head-out plethysmography. Format: functional, organism-based.
Assay [4] relates to Cavia porcellus. In words: Bronchoprotective activity in Ach-stimulated guinea pig assessed as reduction in pulmonary resistance at 30 ug/mL administered via nebulization measured at 48 hrs post-dosing by head-out plethysmography. Format: functional, organism-based. In outline:
(§1)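 Guinea pigs dosed by nebulization, with water as control. Pulmonary resistance was measured in anesthetized, spontaneously breathing animals by head-out plethysmography. Bronchoconstriction was induced with increasing intravenous acetylcholine doses. The read-out was PD2, the ACh dose needed to double baseline resistance.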

Assay [5] has as its target Beta-1 adrenergic receptor (Homo sapiens, UniProt P08588). Nature of the assay: Agonist activity at recombinant human beta1-adrenoceptor expressed in whole cells assessed as cAMP accumulation by homogeneous radioimmunoassay. Format: functional, cell-based.
The target of assay [6] is T1, Beta-2 adrenergic receptor. Nature of the assay: Agonist activity at beta2-adrenoceptor endogenously expressed in human BEAS-2B cells assessed as cAMP accumulation by homogeneous radioimmunoassay. Format: functional, cell-based.
Target sequence in this assay (P07550 whole entry): as above
The target of assay [7] is T1, Beta-2 adrenergic receptor. Nature of the assay: Ratio of pEC50 for recombinant human beta2-adrenoceptor expressed in whole cells to pEC50 for beta2-adrenoceptor endogenously expressed in human BEAS-2B cells. Format: cell-based. The procedure, abridged:
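cAMP accumulation was measured by homogeneous radioimmunoassay (Flashplate) in two systems: whole cells overexpressing cloned human β2-adrenoceptor, and BEAS-2B human bronchial epithelial cells with endogenous β2-adrenoceptor. Potency was taken from each, and intrinsic activity from BEAS-2B.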
Target sequence in this assay (P07550 whole entry, looked up): as the sequence (P07550 whole entry) above

For assay [8], the species on record is Homo sapiens. Nature of the assay: Selectivity ratio of pEC50 for recombinant human beta2-adrenoceptor to pEC50 for human beta1-adrenoceptor. In outline: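 Agonist stimulation of cAMP accumulation was measured by homogeneous radioimmunoassay (Flashplate) in whole cells overexpressing cloned human β2- or β1-adrenoceptor. Selectivity was calculated as the ratio of agonist EC50 potencies at the two subtypes.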

The test system of assay [9] is Cavia porcellus. Nature of the assay: Bronchoprotective activity in Ach-stimulated guinea pig assessed as reduction in pulmonary resistance at 30 ug/mL administered via nebulization measured after 1.5 hrs by head-out plethysmography. Format: functional, organism-based. The procedure, abridged: as §1

From ChEMBL document CHEMBL1938358, “A multivalent approach to the discovery of long-acting β(2)-adrenoceptor agonists for the treatment of asthma and COPD” (Bioorg Med Chem Lett, 2012) come the findings set out here.

What is called EC50 is the concentration at which the effect is half-maximal. By IC50 is commonly meant the point on the concentration scale where inhibition reaches its midpoint.

Active and inactive are the calls of the source. The rule behind the calls is not given here. Some results are limits rather than exact numbers.

Sequence of Beta-1 adrenergic receptor (P08588 whole entry): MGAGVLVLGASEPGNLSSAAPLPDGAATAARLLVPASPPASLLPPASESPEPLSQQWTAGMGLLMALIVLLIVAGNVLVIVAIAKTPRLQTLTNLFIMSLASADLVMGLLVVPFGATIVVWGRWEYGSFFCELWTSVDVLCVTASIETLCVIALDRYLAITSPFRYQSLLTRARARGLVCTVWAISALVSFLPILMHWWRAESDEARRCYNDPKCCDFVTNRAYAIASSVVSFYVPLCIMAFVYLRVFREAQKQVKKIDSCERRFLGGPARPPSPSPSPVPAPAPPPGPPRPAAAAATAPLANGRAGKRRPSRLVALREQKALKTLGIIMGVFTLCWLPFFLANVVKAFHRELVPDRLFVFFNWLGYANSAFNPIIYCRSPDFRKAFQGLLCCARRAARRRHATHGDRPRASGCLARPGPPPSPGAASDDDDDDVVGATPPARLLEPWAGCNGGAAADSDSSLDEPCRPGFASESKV

Turning to `Cc1ccc(C(O)CNc2ccc(CCNCC(O)c3ccc(O)c(CO)c3)cc2)cc1` (configuration not stated), the EC50 in [1] is 2.51 nM.
Consider `OCc1cc(C(O)CNCCCCCCNCC(O)c2ccc(O)c(CO)c2)ccc1O` (configuration not stated), for which, in [2], the IC50 is 7940 nM.
Consider `COc1ccc(C(O)CNc2ccc(CCNCC(O)c3ccc(O)c(CO)c3)cc2)c(OC)c1` (configuration not stated), for which the EC50 in [1] is 39.8 nM.
With `OC(CNCCc1ccc(NCC(O)c2ccccc2)cc1)c1ccccc1` (configuration not stated), the IC50 in assay [2] is 251 nM.
On to `COc1ccc(OC)c(C(O)CNc2ccc(CCNCC(O)c3ccc(O)c(CO)c3)cc2)c1` (configuration not stated), for which the EC50 in [1] was 6.31 nM.
In assay [2], `OCc1cc(C(O)CNCCc2ccc(NCC(O)c3ccc(O)c(CO)c3)cc2)ccc1O` (configuration not stated) showed an IC50 of 251 nM.
Turning to `OCc1cc(C(O)CNCCc2ccc(OCC(O)c3ccccc3)cc2)ccc1O` (configuration not stated), in assay [1], the EC50 is 0.398 nM.
`OCc1cc(C(O)CNCc2cccc(CNCC(O)c3ccc(O)c(CO)c3)c2)ccc1O` (configuration not stated): the half-inhibitory concentration (IC50) in assay [2] was 20000 nM. In other words, the double-digit micromolar range.
Regarding `OCc1cc(C(O)CNCCc2ccc(NCC(O)c3ccc(-c4ccccc4)cc3)cc2)ccc1O` (configuration not stated), the EC50 in assay [1] was 39.8 nM.
Still for that read-out and setting: with `OCc1cc(C(O)CNCCc2ccc(NCC(O)c3ccc(O)cc3)cc2)ccc1O` (configuration not stated) the figure was 7.94 nM.
On to `OCc1cc(C(O)CNC2CCC(CC3CCC(NCC(O)c4ccc(O)c(CO)c4)CC3)CC2)ccc1O` (configuration not stated), for which the IC50 in assay [2] is 20000 nM.
Consider `OCc1cc(C(O)CNCCCCCCOCCCCc2ccccc2)ccc1O` (configuration not stated), for which the outcome in assay [3] was Active. Also, the result in assay [4] was inactive.
Turning to `CC(C)(C)c1ccc(C(O)CNc2ccc(CCNCC(O)c3ccc(O)c(CO)c3)cc2)cc1` (configuration not stated), the EC50 in [1] is 50.1 nM.
As for `OCc1cc([C@@H](O)CNCCc2ccc(NC[C@@H](O)c3ccccc3)cc2)ccc1O` (mixture of isomers), the values for the EC50 in assay [1], in [5] and in assay [6] were 0.316 nM, 251 nM and 3.98 nM, respectively. In assay [7], the Ratio was determined as 10.
As for `O=CNc1cc([C@@H](O)CNCCc2ccc(NC[C@H](O)c3ccccc3)cc2)ccc1O` [MILVETEROL], the EC50 in assay [1] is 0.0631 nM; in [5], 25.1 nM; in assay [6] it was 0.501 nM. For the same compound, the Ratio was > 300 in [8] and 10 in [7]. For the same compound, the result in [9] and in [4] was Active.
Take `OCc1cc(C(O)CNCCc2ccc(NCC(O)c3ccc(Cl)cc3)cc2)ccc1O` (configuration not stated): the EC50 in assay [1] was 1.58 nM.
The compound `OCc1cc(C(O)CNCc2ccc(CNCC(O)c3ccc(O)c(CO)c3)cc2)ccc1O` (configuration not stated) gave an IC50 in [2] of 50100 nM.
On to `OCc1cc(C(O)CN[C@H]2CC[C@H](NCC(O)c3ccc(O)c(CO)c3)CC2)ccc1O` (some centres not stated), for which the IC50 in [2] was 5010 nM.
With `O=c1ccc2c([C@@H](O)CNCCc3ccc(NC[C@H](O)c4ccccc4)cc3)ccc(O)c2[nH]1`, the EC50 in assay [1] is 0.126 nM; in assay [6], 1.26 nM. Further, the Ratio in assay [7] was determined as 10.
Regarding `Nc1c(Cl)cc([C@@H](O)CNCCc2ccc(NC[C@H](O)c3ccccc3)cc2)cc1Cl`, the EC50 in assay [1] is 0.398 nM.
Regarding `CC(C)(CNCC(O)c1ccc(O)c(CO)c1)CNCC(O)c1ccc(O)c(CO)c1` (configuration not stated), the IC50 in assay [2] is 251000 nM.
For the compound `OCc1cc(C(O)CNCCc2ccc(CCNCC(O)c3ccc(O)c(CO)c3)cc2)ccc1O` (configuration not stated), the IC50 in assay [2] is 100000 nM. This IC50 lies about 2.5-fold lower than the previous one.
Same read-out and setting: then `OCc1cc(C(O)CNCc2ccc(NCC(O)c3ccc(O)c(CO)c3)cc2)ccc1O` (configuration not stated), with 2000 nM.
In the case of `OCc1cc(C(O)CNCCc2ccc(NCC(O)c3ccc(F)cc3)cc2)ccc1O` (configuration not stated), in assay [1], the EC50 is 2 nM.
Consider `OCc1cc(C(O)CNCCc2ccc(NCC(O)c3ccccc3)cc2)ccc1O` (configuration not stated), for which the IC50 in [2] was 39.8 nM. The EC50 in [1] was 0.316 nM.
`OCc1cc(C(O)CNCCc2ccc(NCC(O)c3ccc4ccccc4c3)cc2)ccc1O` (configuration not stated): the EC50 in assay [1] is 50.1 nM.
As for `CC(C)(Cc1ccc(NCC(O)c2ccccc2)cc1)NCC(O)c1ccc(O)c(CO)c1` (configuration not stated), the EC50 in [1] was 0.316 nM.
For `OCc1cc(C(O)CNC2Cc3ccc(NCC(O)c4ccccc4)cc3C2)ccc1O` (configuration not stated), the EC50 in assay [1] was 5.01 nM.
As to `OCc1cc([C@@H](O)CNCCc2ccc(NC[C@H](O)c3ccccc3)cc2)ccc1O`, the half-maximal effective concentration (EC50) was 0.1 nM in [1], 251 nM in assay [5] and 1.26 nM in [6]. For the same compound, the Ratio in assay [8] was > 300; in assay [7], 10. For the same compound, the outcome in [9] was Active. In addition, in assay [4], the result was inactive.
Take `OCc1cc(C(O)CNCC2CCCC(CNCC(O)c3ccc(O)c(CO)c3)C2)ccc1O` (configuration not stated): in assay [2], the IC50 was 10000 nM.
As to `CC(C)CCc1ccc(C(O)CNc2ccc(CCNCC(O)c3ccc(O)c(CO)c3)cc2)cc1` (configuration not stated), the half-maximal effective concentration (EC50) in [1] is 63.1 nM.
`OCc1cc(C(O)CNCCCCNCC(O)c2ccc(O)c(CO)c2)ccc1O` (configuration not stated): the IC50 in assay [2] is 10000 nM. That is a double-digit micromolar value.
For `CN(CC(O)c1ccccc1)c1ccc(CCNCC(O)c2ccc(O)c(CO)c2)cc1` (configuration not stated), in [1], the EC50 is 2 nM.
